Reference: ChEMBL document CHEMBL1817584, “Synthesis of novel fluconazoliums and their evaluation for antibacterial and antifungal activities” (2011)
In brackets after ≈: the same amount, converted by molar mass.

Legend:
Type in all cases: functional
[1] = tested on: Aspergillus fumigatus; assay: Antifungal activity against Aspergillus fumigatus ATCC 96918 after 24 hrs by twofold serial dilution method; details: ATCC 96918, 24 h
Procedure, shortened: (§1)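 A fungal spore suspension was made in sterile distilled water from a 1-day-old culture grown on Sabouraud agar, then tested against serial dilutions of compounds (DMSO stocks) to determine MIC.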

[2] = tested on: Candida albicans; assay: Antifungal activity against Candida albicans ATCC 76615 after 24 hrs by twofold serial dilution method; details: ATCC 76615, 24 h; procedure, shortened: as §1
[3] = tested on: Bacillus; assay: Antibacterial activity against Bacillus proteus ATCC 13315 after 24 hrs by twofold serial dilution method; details: ATCC 13315, 24 h
Procedure, shortened: (§2)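 Each bacterial suspension was adjusted with sterile saline to 1 × 10⁵ CFU. Compounds were first dissolved in DMSO as stock solutions, then diluted in Mueller–Hinton broth in twofold steps (8, 4, 2, 1, 0.5, 0.25). Dilutions were inoculated and incubated at 37 °C for 24 h, and MIC was read. DMSO plus inoculum without drug served as a solvent control.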

[4] = tested on: Pseudomonas aeruginosa; assay: Antibacterial activity against Pseudomonas aeruginosa ATCC 27853 after 24 hrs by twofold serial dilution method; details: ATCC 27853, 24 h; procedure, shortened: as §2
[5] = tested on: Bacillus subtilis; assay: Antibacterial activity against Bacillus subtilis ATCC 21216 after 24 hrs by twofold serial dilution method; details: ATCC 21216, 24 h; procedure, shortened: as §2
[6] = tested on: Staphylococcus aureus; assay: Antibacterial activity against Staphylococcus aureus ATCC 6538 after 24 hrs by twofold serial dilution method; details: ATCC 6538, 24 h; procedure, shortened: as §2
[7] = tested on: Escherichia coli; assay: Antibacterial activity against Escherichia coli ATCC 8099 after 24 hrs by twofold serial dilution method; details: ATCC 8099, 24 h; procedure, shortened: as §2
[8] = tested on: Staphylococcus aureus; assay: Antibacterial activity against methicillin-resistant Staphylococcus aureus N315 after 24 hrs by twofold serial dilution method; details: N315, 24 h
Procedure, shortened: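 Compounds were dissolved in DMSO as stock, then diluted twofold in Mueller–Hinton broth. Chloromycin and norfloxacin were run as reference drugs. The inoculum was adjusted in sterile saline to 1 × 10⁵ CFU, and a DMSO-plus-inoculum well served as solvent control. Plates were incubated at 37 °C for 24 h and read as MIC.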

Row | Compound | MIC [1] | MIC [2] | MIC [3] | MIC [4] | MIC [5] | MIC [6] | MIC [7] | MIC [8]
1 | BrCCOc1ccc2ccccc2c1 | > 256 µg/mL | > 256 µg/mL | > 256 µg/mL | > 256 µg/mL | > 256 µg/mL | 256 µg/mL (≈ 1020 µM) | 256 µg/mL (≈ 1020 µM) | > 256 µg/mL
2 | O=C1c2cccc3c(Br)ccc(c23)C(=O)N1CCCBr | 128 µg/mL (≈ 322 µM) | > 256 µg/mL | > 256 µg/mL | > 256 µg/mL | > 256 µg/mL | 128 µg/mL (≈ 322 µM) | 256 µg/mL (≈ 645 µM) | > 256 µg/mL
3 | O=C1c2cccc3c(Br)ccc(c23)C(=O)N1CCCCCCBr | 256 µg/mL (≈ 583 µM) | > 256 µg/mL | > 256 µg/mL | > 256 µg/mL | > 256 µg/mL | 256 µg/mL (≈ 583 µM) | > 256 µg/mL | > 256 µg/mL
4 | CCCC[n+]1cnn(CC(O)(Cn2c[n+](CCCC)cn2)c2ccc(F)cc2F)c1.[Br-].[Br-] | > 256 µg/mL | 128 µg/mL | 256 µg/mL | 256 µg/mL | > 256 µg/mL | > 256 µg/mL | 128 µg/mL | > 256 µg/mL
5 | CCCCCCCCCCCC[n+]1cnn(CC(O)(Cn2c[n+](CCCCCCCCCCCC)cn2)c2ccc(F)cc2F)c1.[Br-].[Br-] | > 256 µg/mL | 2 µg/mL | 8 µg/mL | 8 µg/mL | > 256 µg/mL | 2 µg/mL | 2 µg/mL | 32 µg/mL
6 | CCCCCCCCCCCCCCCC[n+]1cnn(CC(O)(Cn2c[n+](CCCCCCCCCCCCCCCC)cn2)c2ccc(F)cc2F)c1.[Br-].[Br-] | > 256 µg/mL | 4 µg/mL | 256 µg/mL | 128 µg/mL | 128 µg/mL | 8 µg/mL | 8 µg/mL | 128 µg/mL
7 | OC(Cn1c[n+](Cc2ccc(F)cc2F)cn1)(Cn1c[n+](Cc2ccc(F)cc2F)cn1)c1ccc(F)cc1F.[Br-].[Br-] | > 256 µg/mL | 128 µg/mL | 128 µg/mL | > 256 µg/mL | 256 µg/mL | 64 µg/mL | 64 µg/mL | 256 µg/mL
8 | OC(Cn1c[n+](Cc2ccc(Cl)c(Cl)c2)cn1)(Cn1c[n+](Cc2ccc(Cl)c(Cl)c2)cn1)c1ccc(F)cc1F.[Cl-].[Cl-] | 128 µg/mL | 4 µg/mL | 8 µg/mL | 16 µg/mL | 32 µg/mL | 8 µg/mL | 32 µg/mL | 64 µg/mL
9 | OC(Cn1c[n+](Cc2ccccc2Cl)cn1)(Cn1c[n+](Cc2ccccc2Cl)cn1)c1ccc(F)cc1F.[Cl-].[Cl-] | 32 µg/mL | 128 µg/mL | 8 µg/mL | > 256 µg/mL | 256 µg/mL | 32 µg/mL | 128 µg/mL | 256 µg/mL
10 | OC(Cn1c[n+](Cc2cccc(Cl)c2)cn1)(Cn1c[n+](Cc2cccc(Cl)c2)cn1)c1ccc(F)cc1F.[Cl-].[Cl-] | 256 µg/mL | 4 µg/mL | 128 µg/mL | 64 µg/mL | 64 µg/mL | 4 µg/mL | 32 µg/mL | 32 µg/mL
11 | OC(Cn1c[n+](Cc2ccc(Cl)cc2)cn1)(Cn1c[n+](Cc2ccc(Cl)cc2)cn1)c1ccc(F)cc1F.[Cl-].[Cl-] | 64 µg/mL | 256 µg/mL | 256 µg/mL | 16 µg/mL | 256 µg/mL | 64 µg/mL | 256 µg/mL | > 256 µg/mL
12 | OC(Cn1c[n+](Cc2ccc(Cl)cc2Cl)cn1)(Cn1c[n+](Cc2ccc(Cl)cc2Cl)cn1)c1ccc(F)cc1F.[Br-].[Br-] | 128 µg/mL | 64 µg/mL | 4 µg/mL | 64 µg/mL | 32 µg/mL | 64 µg/mL | 16 µg/mL | 64 µg/mL
13 | OC(Cn1c[n+](Cc2ccc(Cl)cc2Cl)cn1)(Cn1c[n+](Cc2ccc(Cl)cc2Cl)cn1)c1ccc(F)cc1F.[I-].[I-] | 32 µg/mL | 64 µg/mL | 4 µg/mL | 32 µg/mL | 64 µg/mL | 16 µg/mL | 4 µg/mL | 64 µg/mL
14 | Cc1cccc(C[n+]2cnn(CC(O)(Cn3c[n+](Cc4cccc(C)c4)cn3)c3ccc(F)cc3F)c2)c1.[Br-].[Br-] | 256 µg/mL | 64 µg/mL | 256 µg/mL | 256 µg/mL | 256 µg/mL | 16 µg/mL | 128 µg/mL | 256 µg/mL
15 | OC(Cn1c[n+](Cc2ccccc2)cn1)(Cn1c[n+](Cc2ccccc2)cn1)c1ccc(F)cc1F.[Br-].[Br-] | 128 µg/mL | 256 µg/mL | 128 µg/mL | 128 µg/mL | 256 µg/mL | 256 µg/mL | 256 µg/mL | 128 µg/mL
16 | O=[N+]([O-])c1ccc(C[n+]2cnn(CC(O)(Cn3c[n+](Cc4ccc([N+](=O)[O-])cc4)cn3)c3ccc(F)cc3F)c2)cc1.[Br-].[Br-] | 128 µg/mL | 128 µg/mL | 128 µg/mL | 128 µg/mL | 128 µg/mL | 64 µg/mL | 64 µg/mL | 256 µg/mL
17 | Fc1ccc(Cn2cncn2)c(F)c1 | > 256 µg/mL | > 256 µg/mL | > 256 µg/mL | > 256 µg/mL | > 256 µg/mL | > 256 µg/mL | > 256 µg/mL | > 256 µg/mL
18 | O=C1c2cccc3c(Br)ccc(c23)C(=O)N1CCCCCCn1cncn1 | > 256 µg/mL | > 256 µg/mL | > 256 µg/mL | > 256 µg/mL | > 256 µg/mL | > 256 µg/mL | > 256 µg/mL | > 256 µg/mL
19 | CCCCCCCC[n+]1cnn(Cc2ccc(F)cc2F)c1.[Br-] | 32 µg/mL | 32 µg/mL | 8 µg/mL | 16 µg/mL | 64 µg/mL | 8 µg/mL | 16 µg/mL | 16 µg/mL
20 | Fc1ccc(Cn2c[n+](Cc3ccc(Cl)cc3Cl)cn2)c(F)c1.[Br-] | > 256 µg/mL | > 256 µg/mL | 64 µg/mL | 128 µg/mL | 128 µg/mL | > 256 µg/mL | 128 µg/mL | > 256 µg/mL
21 | Fc1ccc(Cn2c[n+](CCOc3ccc4ccccc4c3)cn2)c(F)c1.[Br-] | 128 µg/mL | 32 µg/mL | 16 µg/mL | 8 µg/mL | 64 µg/mL | 16 µg/mL | 8 µg/mL | 64 µg/mL
22 | OC(Cn1cncn1)(Cn1cncn1)c1ccc(F)cc1F [FLUCONAZOLE] | 256 µg/mL (≈ 836 µM) | 0.5 µg/mL (≈ 1.63 µM) |  |  |  |  |  | 
23 | CCn1cc(C(=O)O)c(=O)c2cc(F)c(N3CCNCC3)cc21 [NORFLOXACIN] |  |  | 1 µg/mL (≈ 3.13 µM) | 2 µg/mL (≈ 6.26 µM) | 1 µg/mL (≈ 3.13 µM) | 8 µg/mL (≈ 25.1 µM) | 0.5 µg/mL (≈ 1.57 µM) | 1 µg/mL (≈ 3.13 µM)
